# Screens deposited in PubChem by Johns Hopkins Ion Channel Center.
# Rows were chosen to be rich in hits. Some 3.5% of all compounds tested hit in one or more screens of this group.
# MrgX1 allo act: allosterically activates human MrgX1 receptor signaling; hit rate 0.63% among 310,000; MrgX1-HEK293, Fluo-4 calcium flux, FDSS; active compounds read high; Q96LB2; AID 588675; B-score at 10 µM;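 active means plate-corrected calcium response at least 3 library SD above typical, normal starting fluorescence, not activating the receptor alone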;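 further: compound read alongside a low EC10 to EC30 dose of BAM8-22 agonist; peak minus trough fluorescence over baseline measured at the second addition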
# Target sequence (Q96LB2 whole entry, looked up): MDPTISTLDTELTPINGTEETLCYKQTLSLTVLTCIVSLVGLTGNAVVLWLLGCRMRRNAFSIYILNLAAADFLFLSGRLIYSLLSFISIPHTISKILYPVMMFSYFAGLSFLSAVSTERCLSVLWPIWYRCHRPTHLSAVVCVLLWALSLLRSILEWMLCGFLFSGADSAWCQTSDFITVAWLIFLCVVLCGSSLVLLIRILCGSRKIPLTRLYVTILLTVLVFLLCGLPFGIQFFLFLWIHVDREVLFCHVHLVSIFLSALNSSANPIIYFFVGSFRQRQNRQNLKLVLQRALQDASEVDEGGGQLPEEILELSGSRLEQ
# RGS4 inh: inhibitors of human RGS4; HEK293 M3R/RGS4 inducible, Fluo-4 calcium flux; active compounds read high; triggered by carbachol at its EC20; B-score at 10 µM; AID 463165; hit rate 0.45% among 310,000; P49798;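 active means B-score, a plate-corrected calcium signal, over three deviations above library mean, with baseline fluorescence within five deviations of library mean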;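 further: RGS4 expression induced by doxycycline in cells with stable M3 receptor; B-score is computed from the integrated fluorescence ratio over baseline after carbachol; higher B-score means a larger calcium signal and so more RGS4 inhibition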
# Target sequence (P49798 whole entry, looked up): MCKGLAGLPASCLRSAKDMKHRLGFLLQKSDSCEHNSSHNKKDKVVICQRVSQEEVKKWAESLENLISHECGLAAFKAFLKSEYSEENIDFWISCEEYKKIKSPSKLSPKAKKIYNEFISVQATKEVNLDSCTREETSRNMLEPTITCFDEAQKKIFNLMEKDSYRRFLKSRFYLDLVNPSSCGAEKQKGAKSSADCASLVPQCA
# MrgX1 ag: activates human MrgX1 receptor signaling; Q96LB2; MrgX1-HEK293 cells, Fluo-4 calcium fluorescence, agonist mode; active compounds read high; B-score at 10 µM; hit rate 0.44% among 310,000; AID 588627;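 active means calcium response B-score plate-corrected fluorescence ratio at least 3 library SD, with starting fluorescence B-score inside 5 SD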
#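 System – MrgX1-expressing HEK293 cells · Incubation – cells plated overnight, dye loaded 0.5 h 37 °C, 0.5 h room temperature · Technique – kinetic Fluo-4 NW fluorescence of intracellular calcium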
# RGS4 act: RGS4 potentiation or activation. HEK293 M3R/inducible RGS4, carbachol calcium flux Fluo4; active compounds read low. B-score at 10 µM. hit rate 0.92% among 310,000;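 active means B-score of the integrated calcium signal more than 4 SD below the library mean, with starting fluorescence not abnormally high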;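 further: negative B-score means reduced calcium response which marks RGS4 activation or potentiation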
#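 System: HEK293 FlpIn-TREx cells, stable M3R, doxycycline-inducible RGS4. Timing: overnight RGS4 induction, 30 min dye load 37 °C, 20 min compound RT. Also added: carbachol, ECmax concentration. Measured by: Fluo4 fluorescence kinetic imaging of calcium. Evaluation: integrated calcium ratio converted to B score.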
# MrgX1 antagonist: blocks BAM8-22 activation of human MrgX1 receptor; B-score at 10 µM; AID 588676; Q96LB2; hit rate 1.3% among 310,000; MRGX1-HEK293 calcium flux, Fluo-4, BAM8-22 antagonism; active compounds read low;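 active means calcium-response B-score plate-corrected more than 3 library SD below zero, starting fluorescence within 5 deviations, no agonist response on first addition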;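 further: peak minus trough fluorescence over baseline after final BAM8-22 challenge near maximal dose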
# RGS4 inh valid: validation of RGS4 inhibitors. shares compounds with RGS4 inh. HEK293 M3R/RGS4, carbachol calcium Fluo-4 fluorescence; carbachol added at its EC20; 0 = buffer wells, 100 = carbachol control. calcium response, % at 10 µM. hit rate 65% among 1,700. AID 492999;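 active means duplicate-averaged calcium response above the buffer-only control mean plus 5 SD of those controls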;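 further: integrated fluorescence ratio F max minus min over baseline F0; higher response in RGS4-induced cells means RGS4 inhibition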
# RGS4 uninduced: non-induced cell nonspecific activity of RGS4 inhibitors; shares compounds with RGS4 inh; AID 493000; HEK293 M3R non-induced, carbachol calcium Fluo-4; submaximal (EC20) carbachol stimulus; buffer wells 0%, carbachol control wells 100%; hit rate 20% among 1,900; activity (percent), % at 10 µM; call rule not given here;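 further: RGS4 induction absent so cells express M3R without RGS4; higher means more calcium signal and flags a non-specific hit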
# RGS4 inh ctr2: signal in non-induced cells without carbachol, RGS4 inhibitor counter-screen; shares compounds with RGS4 inh; HEK293 M3R/RGS4 non-induced, Fluo-4 calcium, no carbachol; normalised: buffer wells 0%, carbachol wells 100%; calcium response (agonist-mode artifact), % at 10 µM; hit rate 22% among 1,900;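 active means duplicate-averaged calcium rise in uninduced cells above buffer wells' mean plus 5 SD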
# Numbers without * were called inactive; i = inactive; nt = not tested or not shown.
SMILES,MrgX1 allo act,RGS4 inh,MrgX1 ag,RGS4 act,MrgX1 antagonist,RGS4 inh valid,RGS4 uninduced,RGS4 inh ctr2
COc1ccc(C2=NN(CN3C(=O)C(=O)c4ccccc43)C(c3ccc(OC)cc3)C2)cc1 (stereo not given),i,i,i,i,i,nt,35.0%*,i
CSc1ccc(CN(C)CC(=O)Nc2c(F)cccc2F)cc1,i,i,i,i,i,nt,nt,nt
COc1ccc(/C=C2\C(=O)ON=C2c2ccccc2)cc1OC,i,i,i,i,i,nt,i,8.5%*
CC1(C)COC(/C=C/c2ccc([N+](=O)[O-])cc2)=N1,i,5.68*,i,i,i,8.0%*,29.0%*,i
CN(CC(=O)Nc1ccc(Cl)c(C(F)(F)F)c1)C(=O)c1ccc(N2CCOCC2)c([N+](=O)[O-])c1,i,5.37*,i,i,i,11.5%*,i,7.5%*
O=C(CC1C(=O)NCCN1C(=O)Nc1ccc(C(F)(F)F)cc1)Nc1ccc(F)cc1 (stereo not given),i,24*,i,i,i,43.0%*,i,8.0%*
COCc1ccc(CN2CCC(n3nccc3NC(=O)CCOc3ccccc3)CC2)o1,i,i,i,i,i,nt,nt,nt
CC(C)NC(=O)C1(S(=O)(=O)c2ccccc2)CC=CC1,i,i,i,i,i,nt,nt,nt
CC(=O)/C(=C/c1ccccc1)C(=O)Nc1ccccc1C,i,27.9*,i,i,i,64.5%*,63.5%*,i
CC1=C(C#N)c2nc(N)c(C#N)c(C)c2/C1=C\c1ccc(-c2ccccc2C(=O)O)o1,nt,5.64*,nt,i,nt,23.5%*,32.5%*,i
CC(Oc1ccc(Br)cc1)C(=O)Nc1ccc(N2CCOCC2)cc1N1CCOCC1 (stereo not given),i,i,i,i,i,nt,nt,nt
CC(C)c1ccc2c(c1)C(c1ccc(N3CCOCC3)cc1)=NNC(c1cccs1)=N2,i,i,i,i,i,nt,nt,nt
C/C(=N/Nc1ccc(C(=O)O)cc1)c1ccc(O)c(O)c1O,i,i,i,i,i,nt,nt,nt
CCCOc1ccc2c(c1)C(=NN=C(N)N)c1cc(OCCC)ccc1-2,i,4.73*,i,i,i,8.0%*,i,i
N=c1c(C(=O)NCC2CCCO2)cc2c(=O)n3ccccc3nc2n1Cc1ccccc1Cl (stereo not given),i,i,i,i,i,nt,nt,nt
CSCCC(NC(=O)COc1ccccc1)C(=O)N1CCN(c2ccccc2Cl)CC1 (stereo not given),i,i,i,i,i,nt,nt,nt
COc1ccc(-c2cc(=O)c3c(O)c(OC)c(O)cc3o2)cc1,i,i,i,i,i,nt,nt,nt
COc1ccc(C)cc1S(=O)(=O)N1CCCC(C(=O)NC2CC2)C1 (stereo not given),i,i,i,i,i,nt,nt,nt
COCCOC(=O)c1c(C)n(C)c2ccc(OC(=O)c3ccccc3F)cc12,i,i,i,i,i,nt,nt,nt
CN1CCN(Cc2c(O)ccc3cc(Br)ccc23)CC1,i,i,i,i,i,nt,nt,nt
CC(C)c1nnc(NC(=O)COc2ccccc2[N+](=O)[O-])s1,i,i,i,i,i,nt,nt,nt
COc1cccc(CN(C)C(=O)CSC(C)C(=O)Nc2cc(C)on2)c1OC (stereo not given),i,i,i,i,i,nt,nt,nt
CC(=O)c1cccc(NC(=O)CSc2ncc(C(=O)Nc3ccccc3)c(=O)n2C)c1,i,i,i,i,i,nt,39.0%*,i
COc1ccc(N2CCN(C(CNC(=O)C3CCCCC3)c3ccco3)CC2)cc1 (stereo not given),i,i,i,i,i,nt,nt,nt
CCOC(=O)c1ccc(N=c2sc(C(=O)OC)cc(=O)n2Cc2ccco2)cc1,i,i,i,i,i,i,i,i
SMILES,MrgX1 allo act,RGS4 inh,MrgX1 ag,RGS4 act,MrgX1 antagonist,RGS4 inh valid,RGS4 uninduced,RGS4 inh ctr2
CCc1cccc(NC(=O)CCC(=O)N2CCSc3ccccc32)c1,i,i,i,i,i,nt,nt,nt
COc1cccc(/C=C2/C(=O)NN(c3ccc(C)c(C)c3)C2=O)c1,i,15.4*,i,i,i,9.5%*,i,i
CC(Oc1ccc(-c2ccccc2)c(F)c1)c1ccn(S(=O)(=O)c2ccc(F)cc2)n1 (stereo not given),i,i,i,i,i,nt,nt,nt
O=C(CN1C(=O)CCC1=O)Nc1nc(-c2ccc3ccccc3c2)cs1,i,7.99*,i,i,i,5.0%*,i,i
CNC(=S)NCc1ccc2[nH]c(C)cc2c1,i,i,i,i,i,nt,nt,nt
Nc1nc(F)nc2c1ncn2[C@@H]1O[C@H](CO)[C@@H](O)[C@H]1O,i,10.9*,i,i,i,51.5%*,30.5%*,i
CCC(C)NC(=O)C1CCN(S(=O)(=O)c2cc([N+](=O)[O-])ccc2Cl)CC1 (stereo not given),i,i,i,i,i,nt,nt,nt
CC(=O)Nc1ccc(Nc2cc(C)nc3c(-c4ccccc4)c(C)nn23)cc1,i,8.57*,i,i,i,13.0%*,i,i
O=CC1=C(c2ccccc2)Oc2ccccc2O1,i,10.2*,i,i,i,19.0%*,39.5%*,i
COc1nc(Oc2ccc(C(=O)O)cc2)nc(Oc2ccc(C(=O)O)cc2)n1,i,i,i,i,i,nt,nt,nt
COc1ccc(C2(c3ccc(O)cc3O)CC(c3ccccc3Cl)NC(=S)N2)cc1 (stereo not given),i,10.3*,i,i,i,35.5%*,i,i
N#C/C(=C\c1c(Oc2ccccc2F)nc2ccccn2c1=O)C(=O)NC1CCS(=O)(=O)C1 (stereo not given),i,i,i,i,i,nt,nt,nt
Oc1cccc(Nc2nc(NCC3CCCO3)c3ccccc3n2)c1 (stereo not given),i,i,i,i,i,nt,nt,nt
CCc1cccc(NS(=O)(=O)c2csc(C(N)=O)c2)c1,i,i,i,i,i,nt,nt,nt
CCc1cccc(NC(=O)C2CC2c2ccccc2)c1 (stereo not given),i,i,i,i,i,nt,nt,nt
C=CCOc1ccc(C(=O)/C=C2/C(=O)Nc3ccccc32)cc1,i,4.72*,i,i,i,14.0%*,37.0%*,i
COCCCNC(=O)CN1C(=O)COc2ccc(S(=O)(=O)N3CCOCC3)cc21,i,i,i,i,i,i,i,i
O=c1[nH]c2ccc(Cl)cc2c(-c2ccccc2)c1N1CCN(c2ccccn2)CC1,i,7.54*,i,i,i,17.0%*,i,i
